Data published in ChEMBL document CHEMBL1138322 (J Med Chem, 2007).
Active and inactive are the calls of the source. No cut-off for these calls is given here.

Experiments:
Mus musculus [1] = assay: Reduction of plasma free fatty acid levels in po dosed mouse after 15 mins; format: functional, organism-based; conditions: for ED50: po
Method in brief: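 Mice dosed orally. Plasma free fatty acids and plasma compound level both measured at 15 min post-dosing.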

[2] = Plasma concentration in mouse at 3 mg/kg, ip after 5 mins
Mus musculus [3] = assay: Drug level in mouse at 10 mg/kg, po; conditions: read-out: Activity, in vivo
[4] = Clearance in mouse at 1 mg/kg, iv or 2 mg/kg, po; format: ADME, organism-based; conditions: in vivo
Method in brief: (§1)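 Mouse PK. Intravenous dose 1 mg/kg and oral dose 2 mg/kg, both given in DMSO/PEG400/water (5:40:55 v:v:v).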

[5] = Half life in mouse at 1 mg/kg, iv or 2 mg/kg, po; format: ADME, organism-based; conditions: in vivo; method in brief: as §1
Cytochrome P450 2C8 = target: T1, Cytochrome P450 2C8 (Homo sapiens, UniProt P10632); assay: Inhibition of CYP2C8 in human liver microsomes; format: ADME, Microsome
T1 sequence (P10632 whole entry): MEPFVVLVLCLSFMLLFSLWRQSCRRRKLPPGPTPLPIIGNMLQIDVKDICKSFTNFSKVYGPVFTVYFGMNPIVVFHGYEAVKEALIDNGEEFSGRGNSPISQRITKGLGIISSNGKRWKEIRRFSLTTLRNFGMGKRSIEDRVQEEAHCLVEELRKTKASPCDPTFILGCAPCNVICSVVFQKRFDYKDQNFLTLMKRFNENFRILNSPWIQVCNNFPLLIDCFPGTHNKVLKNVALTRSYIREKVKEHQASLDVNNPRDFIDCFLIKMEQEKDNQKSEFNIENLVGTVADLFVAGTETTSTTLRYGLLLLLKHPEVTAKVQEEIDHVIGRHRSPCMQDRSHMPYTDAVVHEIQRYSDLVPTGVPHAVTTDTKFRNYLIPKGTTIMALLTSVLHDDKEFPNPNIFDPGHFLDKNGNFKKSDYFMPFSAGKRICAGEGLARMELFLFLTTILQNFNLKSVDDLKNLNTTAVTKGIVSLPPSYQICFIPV
Method in brief: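 Human liver microsome CYP2C8 inhibition with taxol as substrate and montelukast as positive control; IC50 reported.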

[6] = Volume of distribution at steady state in mouse at 1 mg/kg, iv or 2 mg/kg, po; format: ADME, organism-based; conditions: in vivo, read-out: Vdss; method in brief: as §1
[7] = Oral bioavailability in mouse at 2 mg/kg, po; format: ADME, organism-based; conditions: in vivo; method in brief: as §1
Cytochrome P450 2C9 = Cytochrome P450 2C9 (Homo sapiens, UniProt P11712); assay: Inhibition of CYP2C9 in human liver microsomes; format: ADME, Microsome
Sequence of Cytochrome P450 2C9 (P11712 whole entry): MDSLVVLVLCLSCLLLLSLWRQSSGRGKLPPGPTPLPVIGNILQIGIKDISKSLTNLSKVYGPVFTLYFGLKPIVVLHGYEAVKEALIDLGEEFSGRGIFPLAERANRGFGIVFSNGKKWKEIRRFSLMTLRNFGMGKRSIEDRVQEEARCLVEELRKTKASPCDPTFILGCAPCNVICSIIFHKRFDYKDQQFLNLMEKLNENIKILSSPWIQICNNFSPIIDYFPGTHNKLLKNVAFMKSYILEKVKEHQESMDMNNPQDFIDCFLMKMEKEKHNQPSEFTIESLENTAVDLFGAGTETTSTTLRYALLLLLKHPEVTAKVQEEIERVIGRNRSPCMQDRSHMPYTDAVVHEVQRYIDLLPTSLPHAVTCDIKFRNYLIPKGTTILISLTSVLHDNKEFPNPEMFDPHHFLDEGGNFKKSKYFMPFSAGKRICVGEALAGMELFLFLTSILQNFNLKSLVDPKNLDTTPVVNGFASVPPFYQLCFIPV

[8] = Cmax in mouse at 1 mg/kg, iv or 2 mg/kg, po; format: ADME, organism-based; conditions: in vivo; method in brief: as §1
Adipocyte = assay: Inhibition of lipolysis in human adipocytes; format: functional, cell-based
Method in brief: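 Inhibition of lipolysis in human adipocytes, read as reduction of free fatty acid release.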

Mus musculus [9] = assay: Vasodilation effect in mouse ear at 100 mg/kg, ip; format: functional, organism-based; parameters: dose 100 mg/kg
Method in brief: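 Flushing model in mice. Compound given i.p. in 5% DMSO/40% PEG400/55% water. Vasodilation read as the change in ear blood perfusion by laser Doppler flowmetry.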

[10] = Plasma concentration in mouse at 100 mg/kg, ip after 15 mins; format: ADME, organism-based; parameters: dose 100 mg/kg, route intraperitoneal
Method in brief: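 After an i.p. dose in the mouse ear vasodilation study, plasma compound level measured at 15 min post-dose.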

[11] = Therapeutic index, ratio of vasodilating effect to IC50 for FFA reduction in mouse; format: organism-based; conditions: in vivo
Method in brief: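 Mouse ear vasodilation (flushing) measured as the change in blood perfusion by laser Doppler flowmetry after i.p. dosing in 5% DMSO/40% PEG400/55% water, with plasma drug level taken post-dose. Plasma FFA reduction was measured after p.o. dosing, with compound and FFA plasma levels at 15 min. TI = minimum plasma level inducing flushing ÷ in vivo IC50 for FFA reduction.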

[12] = target: T2, Hydroxycarboxylic acid receptor 2 (Mus musculus, UniProt Q9EP66); assay: Agonist activity at mouse GPR109A by [35S]GTP-gamma-S binding assay; format: functional
T2 sequence (Q9EP66 whole entry): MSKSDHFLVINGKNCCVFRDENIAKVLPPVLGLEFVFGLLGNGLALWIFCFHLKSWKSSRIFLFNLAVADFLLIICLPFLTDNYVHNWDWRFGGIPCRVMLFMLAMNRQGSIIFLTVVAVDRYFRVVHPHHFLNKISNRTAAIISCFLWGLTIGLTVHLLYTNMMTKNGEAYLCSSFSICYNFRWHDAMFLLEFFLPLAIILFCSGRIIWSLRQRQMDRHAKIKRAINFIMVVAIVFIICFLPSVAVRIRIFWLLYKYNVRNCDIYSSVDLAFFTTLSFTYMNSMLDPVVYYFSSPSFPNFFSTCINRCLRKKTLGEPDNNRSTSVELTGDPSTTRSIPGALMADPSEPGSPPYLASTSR

[13] = target: T2, Hydroxycarboxylic acid receptor 2; assay: Displacement of [3H]niacin from mouse GPR109A

Structure (SMILES)	ED50 (Mus musculus [1])	concentration at 5 min [2]	concentration (Mus musculus [3])	clearance [4]	half-life [5]	IC50 (Cytochrome P450 2C8)	Vd [6]	bioavailability [7]	IC50 (Cytochrome P450 2C9)	Cmax [8]	IC50 (Adipocyte)	Activity (Mus musculus [9])	concentration at […] [10]	selectivity ratio [11]	IC50 (Mus musculus [1])	EC50 [12]	IC50 [13]
O=C(O)c1cccnc1 [NIACIN]	8 mg/kg	18 µM	20 µM	–	–	–	–	–	–	–	–	–	–	–	–	–	–
O=C(CCc1cnc(-c2ccc(O)cn2)s1)Nc1ccccc1C(=O)O	–	–	–	8.5 mL/min/kg	132 min	20.3 µM	0.62 L/kg	27%	5.7 µM	520 nM	–	–	–	–	–	–	–
O=C(CCc1nc(-c2ccc(O)cc2)no1)Nc1ccccc1C(=O)O	9 mg/kg	–	–	34 mL/min/kg	78 min	–	1.66 L/kg	6%	–	120 nM	30 nM	inactive	490 µM	> 70	6.9 µM	1600 nM	460 nM
O=C(CCc1ncc(-c2ccc(O)cn2)s1)Nc1ccccc1C(=O)O	–	–	–	–	–	9.3 µM	–	–	4.2 µM	–	–	–	–	–	–	–	–
Cc1c(CCC(=O)Nc2ccccc2C(=O)O)cnn1-c1ccc(O)cc1	–	–	–	26 mL/min/kg	66 min	19 µM	0.88 L/kg	2.5%	15 µM	30 nM	40 nM	–	–	–	–	–	–
O=C(CCc1ccc(-c2ccc(O)cc2Cl)cc1)Nc1ccccc1C(=O)O	–	–	–	18 mL/min/kg	120 min	< 0.4 µM	0.35 L/kg	5%	< 0.4 µM	960 nM	–	–	–	–	–	–	–
O=C(CCc1nc(-c2ccc(O)cn2)no1)Nc1ccccc1C(=O)O	–	–	–	–	–	> 100 µM	–	–	> 100 µM	–	5 nM	–	–	–	–	–	–
O=C(CCc1ccc(-c2ccc(O)cn2)cc1)Nc1ccccc1C(=O)O	–	–	–	0.38 mL/min/kg	318 min	8.9 µM	0.11 L/kg	57%	1.6 µM	5000 nM	–	–	–	–	–	–	–
O=C(CCc1cnc(-c2ccc(O)cc2Cl)s1)Nc1ccccc1C(=O)O	–	–	–	7.3 mL/min/kg	96 min	1.2 µM	0.37 L/kg	37%	2.8 µM	2100 nM	–	–	–	–	–	–	–
